Screens deposited in PubChem by Sanford-Burnham Center for Chemical Genomics.
hIAP inh: human IAP inhibition; AID 2544; 330,000 tested, 0.12% active; purified IAP, CDP-Star luminescence, 30 min; inhibition, % at 10 µM; P09923;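 active = inhibition reaching a set limit with compound at 10 µM in the primary screen, cut at about 35% in these data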
Target sequence (P09923 whole entry, looked up): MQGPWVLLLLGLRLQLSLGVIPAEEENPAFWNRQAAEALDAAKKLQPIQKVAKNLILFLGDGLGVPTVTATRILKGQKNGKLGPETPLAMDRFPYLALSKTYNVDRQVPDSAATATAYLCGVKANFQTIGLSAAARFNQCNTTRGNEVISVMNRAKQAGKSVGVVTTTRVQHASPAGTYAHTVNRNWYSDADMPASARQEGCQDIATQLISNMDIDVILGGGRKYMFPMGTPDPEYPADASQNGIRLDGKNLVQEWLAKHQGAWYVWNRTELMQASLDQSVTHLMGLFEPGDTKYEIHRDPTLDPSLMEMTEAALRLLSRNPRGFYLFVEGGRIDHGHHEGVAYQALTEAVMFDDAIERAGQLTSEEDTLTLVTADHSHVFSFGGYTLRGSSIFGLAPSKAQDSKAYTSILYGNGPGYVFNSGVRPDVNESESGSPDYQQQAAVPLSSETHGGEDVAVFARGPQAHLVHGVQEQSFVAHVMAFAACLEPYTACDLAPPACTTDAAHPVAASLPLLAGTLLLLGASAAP
hIAP activ: increases human intestinal alkaline phosphatase activity; P09923; purified human IAP, CDP-Star luminescence, 30 min; active compounds read high; 1 = vehicle-only enzyme, 0 = enzyme-free background; activation factor at 10 µM; 330,000 tested, 0.16% active; AID 2524;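 active = activation factor of the enzyme at least 2-fold when tested at 20 µM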
bIAP activator: increases bovine intestinal alkaline phosphatase activity. AID 1016. 200,000 tested, 0.17% active. purified bovine IAP, CDP-star luminescence, 30 min; active compounds read high; fold of DMSO-control signal, blank-subtracted. activation factor at 20 µM;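 active = activation factor of 2 or more at 20 µM, a signal rise over negative controls twice the positive control's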
bIAP inh: intestinal alkaline phosphatase (bovine) inhibition | purified bovine IAP, CDP-star luminescence, 30 min | inhibition, % at 20 µM | 190,000 tested, under 10 active;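 active = over 50% inhibition of intestinal alkaline phosphatase at 20 µM in the single-dose screen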
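test system = bovine IAP enzyme | medium = DEA buffer 100 mM, pH 9.8, with MgCl2 1.0 mM, ZnCl2 0.02 mM | detection = luminescence | dosing = single compound dose of 20 µM, 2% DMSO final | incubation = 30 min reaction at room temperature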
mIAP activ: mouse IAP activation; muIAP, CDP-Star luminescence, 30 min; active compounds read high; 1 = vehicle-only enzyme signal, 0 = enzyme-free wells; activation factor at 10 µM; 330,000 tested, 0.24% active; AID 2805;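 active = activation factor of at least 2 at 20 µM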
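System: mouse IAP enzyme. Reagent: CDP-Star chemiluminescent phosphatase substrate. Benchmarks: DMSO wells, no-enzyme wells. Times: 30 min enzyme-substrate-compound incubation at room temperature. Detection: luminescence from enzymatic CDP-Star hydrolysis. Doses: test compounds delivered from DMSO solution.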
mIAP inh: blocks mouse intestinal alkaline phosphatase; 330,000 tested, 0.2% active; AID 2806; inhibition, % at 10 µM; purified mouse IAP, CDP-Star luminescence, 30 min;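 active = inhibition of at least 40% at 10 µM in the primary screen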
hIAP act conf: human IAP activation confirmation; 880 tested, 10% active; shares compounds with hIAP activ; purified IAP, CDP-Star luminescence, 30 min; active compounds read low; activation (%Activity, negative = activation), % at 8.3 µM;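 active = at least twofold enzyme activation in any of six single-dose repeats, which the averaged readout prints as negative percent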
Hits are given with their value; 0 = inactive; - = not tested or not shown. The list is not random: actives were taken first. Their share in the collection is about 0.72%.

SMILES | hIAP inh | hIAP activ | bIAP activator | bIAP inh | mIAP activ | mIAP inh | hIAP act conf
CCc1nc2c3cnn(-c4cc(Cl)ccc4C)c3ncn2n1 | 73 | 0 | 0 | 0 | 0 | 0 | 0
O=C(CN(CC1CCCO1)C(=O)CNS(=O)(=O)c1ccc(Cl)cc1)NCCc1ccccc1 (stereo not given) | 0 | 0 | 0 | 0 | 0 | 0 | -
N#C/C(=C/c1ccc(-c2ccc(S(N)(=O)=O)cc2)o1)C(=O)Nc1ccccc1 | 0 | 0 | 0 | 0 | 0 | 0 | -
O=C(O)CCCCCNS(=O)(=O)c1ccc2c3c(cccc13)C(=O)N2 | 0 | 0 | - | - | 0 | 0 | -
NC(=O)Nc1ccc(C(=O)OCC(=O)NC2CCCCC2)cc1 | 0 | 0 | 0 | 0 | 0 | 0 | -
CCc1occc(=O)c1Oc1cc(NN2CCCCC2)c([N+](=O)[O-])cc1[N+](=O)[O-] | 42.5 | 0 | - | - | 0 | 0 | 0
CC(NC(=O)CN(C)Cc1nc2ccccc2c(=O)[nH]1)c1ccccc1 (stereo not given) | 0 | 0 | 2.1 | 0 | 0 | 0 | -
CCCn1c(NCc2c[nH]c3ccccc23)nc2ccccc21 | 0 | 0 | 0 | 0 | 0 | 0 | -
CC(C)C(=O)n1nc(-c2cccnc2)nc1NCc1ccc(F)cc1 | 0 | 0 | 0 | 0 | 0 | 0 | -
O=C(O)CNC(=O)c1ccccc1F | 0 | 0 | 0 | 0 | 0 | 0 | -
O=C(N/N=C1/CC2C=CCC12)c1cccs1 (stereo not given) | 0 | 0 | - | - | 0 | 0 | -
COc1ccccc1/C=C/C=N/n1c(-c2n[nH]c3c2CCC3)n[nH]c1=S | 0 | 2 | - | - | 0 | 0 | 0
COc1cc(CSc2ncn[nH]2)c(OC)cc1CSc1ncn[nH]1 | 0 | 2.7 | 0 | 0 | 0 | 0 | 0
CCOC(=O)CSc1nnc(Cc2ccccc2)n1-c1ccc(C)cc1 | 0 | 0 | 0 | 0 | 0 | 0 | -
N#Cc1c(-c2ccccc2)nc(N2CCOCC2)[nH]c1=O | 38 | 0 | 0 | 0 | 0 | 0 | 0
COc1cc(C(=O)NCC(=O)N/N=C/c2ccc(-c3ccc([N+](=O)[O-])cc3)o2)cc(OC)c1OC | 36 | 0 | - | - | 0 | 0 | 0
O=C(NNC(=O)C1CCN(c2ncccn2)CC1)c1ccc(F)cc1 | 0 | 0 | - | - | 0 | 0 | -
S=C(Nc1ccc(Cl)cc1)NC1CCCCC1 | 0 | 0 | - | - | 0 | 0 | -
Cn1c(=O)[nH]c(=O)c2c1nc(NCCCO)n2Cc1ccc(F)cc1 | 0 | 0 | 0 | 0 | 0 | 0 | -
O=C(C1CCN(C2CC(=O)N(c3cccc(Cl)c3)C2=O)CC1)N1CCCC1 (stereo not given) | 0 | 2.9 | 0 | 0 | 0 | 0 | 0
O=C(NNC(=O)c1nn(-c2ccc(F)cc2)ccc1=O)Nc1cccc(Cl)c1 | 39.9 | 0 | - | - | 0 | 0 | 0
COc1ccc(NC(=O)CC(NCCc2ccccc2)C(=O)O)c(OC)c1 (stereo not given) | 0 | 0 | 0 | 0 | 0 | 0 | -
CCOC(=O)C(=O)N/N=C(/c1ccccc1)c1ccc(OC)cc1 | 37 | 0 | - | - | 0 | 0 | 0
Cc1ccc(C)c(CN2CCC(CNC(=O)CCc3nnc4ccc(N5CCCCC5)nn34)CC2)c1 | 0 | 0 | - | - | 0 | 0 | -
COc1ccc(-n2cc(CNCCc3ncc(C)[nH]3)c(-c3ccccc3Cl)n2)cc1 | 0 | 0 | 2.4 | 0 | 0 | 0 | -
SMILES | hIAP inh | hIAP activ | bIAP activator | bIAP inh | mIAP activ | mIAP inh | hIAP act conf
COc1cc(/C=C2\C(=O)N(c3ccc(NC(C)=O)cc3)N=C2c2ccccc2)ccc1O | 37 | 0 | 0 | 0 | 0 | 0 | 0
CN(C)c1ccc(N=Nc2ccccc2Br)cc1 | 42 | 0 | - | - | 0 | 0 | -104
O=C(N/N=C/c1c(O)ccc2ccccc12)c1[nH]ncc1Br | 0 | 2.21 | 0 | 0 | 0 | 0 | 0
Cc1ccc(C(C)C)c(OCCNCc2ccccc2)c1 | 0 | 0 | - | - | 0 | 0 | -
CCN(CC)C(=O)C(=O)N/N=C/c1ccc(Cl)cc1Cl | 0 | 2.12 | 0 | 0 | 0 | 0 | 0
CSc1ccccc1NC(=O)COC(=O)Cn1cc(C(F)(F)F)ccc1=O | 0 | 0 | - | - | 0 | 0 | -
O=C(NCc1ccc(F)cc1)C(c1cccnc1)N(C(=O)c1csnn1)c1ccccc1 (stereo not given) | 0 | 0 | - | - | 0 | 0 | -
CC(C)Nc1nc(NC(C)C)nc(Oc2ccc(OCc3ccccc3)nn2)n1 | 37 | 0 | 0 | 0 | 0 | 0 | 0
CC(NS(=O)(=O)c1ccc(Br)cc1)C(=O)Nc1nc2ccccc2[nH]1 (stereo not given) | 0 | 2.1 | - | - | 0 | 0 | 0
O=C(NN1C(=O)/C(=C/c2ccc(O)cc2)SC1=S)c1cccc(O)c1 | 37 | 0 | - | - | 0 | 0 | 0
COC(=O)c1c(NC(=O)CSc2nnc3ccccn23)sc2c1CCC2 | 0 | 0 | 0 | 0 | 0 | 0 | -
CC1CCCN(C(=O)CCc2nnc(-c3ccc4c(c3)OCO4)o2)C1 (stereo not given) | 0 | 0 | - | - | 0 | 0 | -
CCOC(=O)/C=C1\SC(C)C(=O)N1CC(=O)N(CCC#N)c1ccccc1 (stereo not given) | 0 | 0 | - | - | 0 | 0 | -
CCc1ccc(NC(=O)C2CCN(S(=O)(=O)c3ccc4c(c3)N(C(C)=O)CCO4)CC2)cc1 | 39 | 0 | - | - | 0 | 0 | 0
CCCc1ccc(C(C)NC(=S)NCc2ccc(F)cc2)cc1 (stereo not given) | 0 | 0 | - | - | 2.96 | 0 | -
COC(=O)C(C(=O)OC)c1ncc(C(F)(F)F)cc1Cl | 0 | 0 | 2.2 | 0 | 0 | 0 | -
CCC(C)c1ccc(C(C)NC(=S)NCc2ccc(F)cc2)cc1 (stereo not given) | 0 | 0 | - | - | 2.57 | 0 | -
COc1ccc(CCNC(=O)CCNS(=O)(=O)c2cccc(Cl)c2)cc1OC | 0 | 0 | 0 | 0 | 0 | 0 | -
COc1ccc(NCc2ccc(OC)c(OC)c2)cc1 | 38 | 0 | 0 | 0 | 0 | 0 | 0
Cn1c(-c2ccc(F)cc2)cnc1NCc1cccc([N+](=O)[O-])c1 | 0 | 0 | - | - | 0 | 0 | -
O=C(O)Cn1nnc(-c2cccs2)n1 | 0 | 0 | 0 | 0 | 0 | 0 | -
Cc1nc2c3ccccc3nc(NNC(=O)CCC(=O)NCCN3CCN(c4ccccc4)CC3)n2n1 | 0 | 2.3 | - | - | 0 | 0 | -97
CN(C)c1ccc(N=Nc2ccccc2C(=O)OCC(=O)NC2CCCC2)cc1 | 39.5 | 0 | 0 | 0 | 0 | 0 | 0
Cc1ccccc1NC(=S)NCc1ccc(F)cc1 | 0 | 0 | - | - | 0 | 0 | -
CCOC(=O)c1ccc(NC(=S)NCCc2ccccc2)cc1 | 0 | 0 | 0 | 0 | 0 | 0 | -
COc1cccc(NC(=O)Nc2ccc(CC(=O)O)cc2)c1 | 0 | 0 | 0 | 0 | 0 | 0 | -
CC(C)(C)c1ccc(/C=N/N2C(=O)CSC2=S)cc1 | 0 | 0 | - | - | 0 | 0 | -
Cn1c(CNC(=O)CCNC(=O)c2cccc(F)c2)cc(=O)n(C)c1=O | 38 | 0 | - | - | 0 | 0 | 0
Clc1ccc(Oc2nc3c(Cl)cccc3s2)cc1Cl | 0 | 0 | - | - | 0 | 0 | -
